Compound activity (PubChem BioAssay)
Shown are actives, neighbours in structure and some others; about 4% of the full set was active somewhere.
GPR7 antagonist: antagonists of human GPR7 (neuropeptides B/W receptor 1); P48145; inhibition, % at 4.4 µM; GPR7-expressing cells, fluorescence antagonist assay; hit rate 1.1% among 290,000; in the data active = inhibition above about 16%, passing the limit was not always enough;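 note: cells stimulated with the agonist NPW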
Target sequence (P48145 whole entry, looked up): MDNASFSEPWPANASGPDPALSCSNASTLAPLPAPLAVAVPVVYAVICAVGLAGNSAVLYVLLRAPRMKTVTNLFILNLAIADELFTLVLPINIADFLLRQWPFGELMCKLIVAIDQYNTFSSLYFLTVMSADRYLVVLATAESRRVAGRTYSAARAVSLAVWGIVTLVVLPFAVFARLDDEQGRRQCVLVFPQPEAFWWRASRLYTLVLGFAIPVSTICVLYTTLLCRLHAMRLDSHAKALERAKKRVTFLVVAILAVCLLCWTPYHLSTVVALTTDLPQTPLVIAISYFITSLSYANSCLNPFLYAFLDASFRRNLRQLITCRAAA
TAAR1 ag: human TAAR1 agonism; activation, % at 3 µM; Q96RJ0; CHO RD-HGA16 TAAR1, Fluo-8 calcium fluorescence; vehicle wells 0%, saturating PEA agonist 100%; hit rate 0.99% among 360,000;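 active = activation above the mean activation of all test compounds in the run plus 3 SD, cut at about 38% in these data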
Target sequence (Q96RJ0 whole entry, looked up): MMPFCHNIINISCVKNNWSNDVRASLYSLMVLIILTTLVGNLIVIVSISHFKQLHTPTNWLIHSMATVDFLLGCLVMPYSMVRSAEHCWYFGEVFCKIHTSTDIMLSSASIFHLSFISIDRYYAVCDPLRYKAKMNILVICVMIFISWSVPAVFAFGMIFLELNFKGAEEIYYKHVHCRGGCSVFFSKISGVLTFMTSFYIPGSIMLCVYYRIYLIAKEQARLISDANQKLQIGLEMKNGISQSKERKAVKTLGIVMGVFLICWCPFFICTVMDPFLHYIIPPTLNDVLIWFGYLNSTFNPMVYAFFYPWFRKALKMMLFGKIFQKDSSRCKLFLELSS
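Benchmarks: low control DMSO, high control PEA (EC100); System: CHO RD-HGA16 cells carrying human TAAR1 plus Gα16; Detection: Fluo-8 fluorescence, 5 s baseline then 140 s kinetic read; Schedule: 17-24 h plating, Fluo-8 75 min 37 °C, 30 min RT; Read-out basis: % activation from peak over basal fluorescence ratio, DMSO-to-PEA scaled.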
MPTP block: blocks calcium-induced mitochondrial swelling; isolated mouse mitochondria, Ca2+ swelling absorbance, 30 min; inhibition, % at 10 µM; hit rate 1.4% among 360,000; AID 602449;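 active = inhibition of 50% or more, scaled per plate between neutral and stimulator controls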
DAGLB inhibitor: blocks human DAGLB lipase activity | Q8NCG7 | HEK293T DAGLB membrane lysate, EnzChek fluorogenic substrate | inhibition, % at 5.17 µM | hit rate 0.059% among 340,000 | AID 504411; in the data active = inhibition above about 34%
TAAR1 antagonist: antagonists of human TAAR1; Q96RJ0; CHO RD-HGA16 TAAR1, Fluo-8 calcium fluorescence, antagonist; inhibition, % at 3 µM; hit rate 1.5% among 360,000;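 active = inhibition above a per-plate cutoff, the mean inhibition of test compounds on that plate plus 3 SD, cut at about 49% in these data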
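Test system: RD-HGA16 CHO cells with stable hTAAR1 and Gα16 / Probe or stimulus: EC80 β-phenethylamine stimulus / Times: seeding 17-24 h prior, 75-min 37 °C, 30-min RT dye loading / Detection: Fluo-8 calcium-sensitive fluorescence / Read-out basis: % inhibition scaled between DMSO and EC80 PEA controls / Repeats: singlicate, one well per test compound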
Numbers stand for hits; - = inactive; . = no result shown.

SMILES | GPR7 antagonist | TAAR1 ag | MPTP block | DAGLB inhibitor | TAAR1 antagonist
O=C1N[C@H](Cc2ccccc2)COC(=O)[C@H](Cc2ccc(F)cc2)CC/C=C/C[C@@H]1CC(=O)N(CCO)Cc1ccccc1 | . | 44 | - | - | 64
Cc1oc(-c2ccc(Cl)cc2)nc1CN1CCC(C(=O)N2CCc3ccccc3C2)CC1 | - | . | - | - | .
CCOC(=O)c1cc(C(=O)OCC)c(=O)[nH]c1SCc1ccccc1 | - | 40.8 | - | - | -
NC(Cc1ccc(Cl)cc1)c1csc(NC(=O)NCC2CCCCC2)n1 (centres undefined) | . | 46 | - | . | -
Cc1ccccc1C(=O)N1CCN(c2ccc(NC(=S)NC(=O)c3ccco3)cc2)CC1 | - | - | - | - | 61.6
NC(=O)CSc1nnc(-c2cc3ccccc3o2)n1Cc1ccccc1 | - | - | - | - | -
CCN(CC)CCNC(=O)c1ccc(NC(=O)c2ccc(COc3ccccc3)cc2)cc1 | - | - | - | - | 52
COc1cccc(-c2cnc3c(NC(C)=O)cc(-c4cc(OC)c(OC)c(OC)c4)cn23)c1 | . | - | - | . | 51
Cc1nc(N2CCN(c3ccccn3)CC2)c2c(C)c(C(=O)N3CCN(c4ccccc4F)CC3)sc2n1 | - | - | - | - | -
CC(=O)c1cccc(NC(=O)C2Cc3c(-c4ccccc4Oc4ccccc4)ccnc3O2)c1 (centres undefined) | . | - | - | . | -
C=CC[C@@H](Cc1ccc(F)cc1)C(=O)OC[C@H]1CCCN1C(=O)[C@H](CC=C)CC(=O)N[C@H](CO)Cc1ccccc1 | . | - | - | - | 50.0
Cc1cc(C(=O)OCC(=O)NC2CCCCC2)c(C)o1 | - | - | - | - | -
COc1ccc(NS(=O)(=O)c2ccc(C(=O)NCC3(N4CCOCC4)CCCCC3)cc2)cc1 | . | 57.4 | - | - | -
C=CC(=O)NCC1OCCc2ccccc21 (centres undefined) | - | - | - | - | -
Cc1[nH]nc(SCC(=O)NCc2ccccc2)c1[N+](=O)[O-] | - | - | - | - | -
CCOc1ccccc1OCCC(=O)Nc1ccc(F)c(Cl)c1 | - | - | - | - | -
Cc1c(CCOC(=O)c2ccccc2)sc[n+]1CC(=O)c1ccc(Br)cc1 | 20 | . | - | - | .
O=C(c1cc(=O)[nH]c2ccccc12)N1CCN(S(=O)(=O)c2ccc(Cl)cc2)CC1 | . | - | - | - | 59
CCc1c(C)nc2ncnn2c1Nc1ccc(C)cc1 | - | - | - | - | -
CC(=O)N1Cc2cc(C(=O)NCC(F)(F)F)nc(-c3cccc(-c4cc5ccccc5o4)c3)c2[C@H]1CCO | . | - | - | . | -
O=C(COC(=O)C1CC1)NCCc1ccccc1 | . | - | - | - | -
C=CCC[C@H](Cc1ccc(F)cc1)C(=O)OC[C@H](Cc1c[nH]c2ccccc12)NC(=O)[C@H](CC=C)CC(=O)N[C@H](CO)Cc1ccccc1 | . | - | - | - | -
c1ccc(COc2ccc(-c3cc4nc(NCCCn5ccnc5)ccn4n3)cc2)cc1 | . | - | - | . | 53.0
C=CC[C@H](CC(=O)N(CCO)Cc1ccccc1)C(=O)N[C@@H](COC(=O)[C@@H](CC=C)Cc1ccc(F)cc1)Cc1c[nH]c2ccccc12 | . | - | - | - | 60
CN1CCCCC(NC(=O)c2ccc3ccccc3c2)C1=O (centres undefined) | . | - | . | . | -
SMILES | GPR7 antagonist | TAAR1 ag | MPTP block | DAGLB inhibitor | TAAR1 antagonist
COC(=O)NNC(=O)c1ccc(Cl)cc1Cl | - | - | - | - | -
c1ccc(-c2cc(NCCN3CCCCC3)c3ccccc3n2)cc1 | - | - | - | - | -
CC(C)c1ccc(N=c2c([N+](=O)[O-])nn(-c3ccc4c(c3)OCCO4)n2O)cc1 | - | - | - | - | 64.3
Cc1ccc(CNc2nc3c([nH]2)c(=O)n(C)c(=O)n3C)cc1 | - | - | - | - | -
N#C/C=C(/N)N1CCN(c2ccc(Cl)c(Cl)c2)CC1 | - | 38.5 | - | - | -
CC1(C)CC(N2CCCC2)=CC(=[N+]2CCCCCC2)C1 | 25.9 | - | - | - | -
Cn1c(N)c(C(=O)COC(=O)CC2CC3CCC2C3)c(=O)n(C)c1=O (centres undefined) | - | 40.1 | - | - | -
COc1ccccc1C(O)c1ncc(-c2ccccc2C)[nH]1 (centres undefined) | . | - | - | . | -
COc1ccc(C(C)c2cc3c(cc2OCC(=O)O)OCO3)cc1 (centres undefined) | . | - | . | . | -
Cc1cc(NC(=O)CSc2nnc(Cc3cccn3C)n2CCc2ccccc2)no1 | - | - | - | - | -
CCc1cccc(NC(=O)C2CCN(c3ncnc4sc(C)c(C)c34)CC2)c1 | . | - | - | - | 53.0
Cc1cccc(OCC(=O)OCC(=O)Nc2sccc2C(N)=O)c1 | . | - | - | - | 55
COc1cccc(OC)c1OCCCc1c(C)n[nH]c1C | 16.4 | - | - | - | -
O=C(Nc1ccc(Oc2cccnc2)nc1)c1ccc(C(F)(F)F)cc1 | 20.0 | - | - | - | -
O=C(Nc1cccc(C(=O)Nc2cccc(Br)c2)c1)c1ccccc1 | - | - | - | - | 62.1
O=C(O)c1cccc(NC(=O)c2ccccc2)c1 | . | - | - | - | -
Cc1cc(Oc2ccc3ccccc3c2)nc(SCC(=O)c2ccccc2)n1 | 32.3 | - | - | - | -
COc1cccc(S(=O)(=O)NCc2ccc(C(=O)Nc3cccc(Cl)c3)cc2)c1 | - | - | - | - | 50
CCC(=O)Nc1nc(CC(=O)Nc2ccccc2OC)cs1 | - | - | - | - | -
O=C(CSc1nc2ccccc2s1)c1ccc(O)cc1O | - | - | - | - | -
CC(=O)c1ccc(Nc2nc(C(N)Cc3ccc(Cl)cc3)cs2)cc1 (centres undefined) | . | 50 | - | . | -
CCCCCCCCn1c2c(c(=N)c3ccccc31)CCC2 | 66.8 | - | - | . | -
CC1=C(C(=O)N2CCCCCC2)CC(CC(=O)NCCc2ccccn2)C(=O)N1CCCN1CCCC1=O (centres undefined) | . | - | - | . | -
COC(=O)C(NC(=O)c1ccc(F)cc1)(Nc1nc(C)cs1)C(F)(F)F (centres undefined) | 17.2 | - | - | - | -
Cc1noc(C)c1S(=O)(=O)N(C)C[C@@H]1OCc2cn(nn2)CCCC(=O)N([C@H](C)CO)C[C@H]1C | . | - | . | . | -
